Test results: publication PMC12495087 (ESMO Open, 2025)

Experiments:
[1] = test system: tumors with local RET results; assay: clinical outcome by local RET result; assay type: in vivo, human
Summary of the method: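 RET alteration was confirmed locally by DNA- or RNA-based assays of tumour tissue or blood. Patients took oral drug once daily in 28-day cycles (10–150 mg escalation; expansion at recommended phase II dose). Investigator assessed response by RECIST v1.1 in patients with evaluable overall response and percent tumour-size change from baseline. ORR and DCR summarised with two-sided 95% exact CIs.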

[2] = biological target: RET; conditions: read-out: kd, potency against RET; cited from earlier work
[3] = test system: tumors with cfDNA-detected RET alterations; assay: clinical outcome by cfDNA RET alteration; assay type: in vivo, human
Summary of the method: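 Adults with advanced RET-altered solid tumours took oral drug once daily in 28-day cycles (10–150 mg dose escalation; expansion at recommended phase II dose). RET status came from plasma cfDNA drawn at screening (within 28 days pre-dose), cycle 1 day 15 (±2 days) and cycle 2 day 1. Investigator assessed response by RECIST v1.1 in patients with evaluable response and tumour-size change. ORR/DCR given with two-sided 95% exact CIs.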

[4] = 58 patients with cfDNA RET alterations
[5] = cfDNA RET alteration total, n = 58

In the case of `COc1cc2cc(-c3ccc(CC(=O)Nc4cc(C(C)(C)C(F)(F)F)no4)cn3)cnc2cc1OC` [BOS172738], the “BOR: PD” value ([1]; local Indel, n = 6) is reported as 1 (17) n (%), the “BOR: PR” value ([1]; local Indel, n = 6) is reported as 1 (17) n (%) and the “BOR: SD” value ([1]; local Indel, n = 6) is reported as 4 (67) n (%). The “DCR (PR + SD)” value ([1]; local Indel, n = 6) was 5 (83) n (%), the ORR ([1]; local Indel, n = 6) was 1 (17) n (%) and the “BOR: PD” value ([1]; local RET fusions, n = 57) was 10 (18) n (%). The “BOR: PR” value ([1]; local RET fusions, n = 57) was 21 (37) n (%), the “BOR: SD” value ([1]; local RET fusions, n = 57) was 26 (46) n (%) and the “DCR (PR + SD)” value ([1]; local RET fusions, n = 57) was 47 (82) n (%). The ORR ([1]; local RET fusions, n = 57) was 21 (37) n (%), the “BOR: PD” value ([1]; local RET total, n = 93) was 20 (22) n (%) and the “BOR: PR” value ([1]; local RET total, n = 93) was 28 (30) n (%). The “BOR: SD” value ([1]; local RET total, n = 93) was 45 (48) n (%), the “DCR (PR + SD)” value ([1]; local RET total, n = 93) was 73 (78) n (%) and the ORR ([1]; local RET total, n = 93) was 28 (30) n (%). For the same compound, the “BOR: PD” value ([1]; local SNV, n = 30) was 9 (30) n (%), the “BOR: PR” value ([1]; local SNV, n = 30) was 6 (20) n (%) and the “BOR: SD” value ([1]; local SNV, n = 30) was 15 (50) n (%). For the same compound, the “DCR (PR + SD)” value ([1]; local SNV, n = 30) was 21 (70) n (%), the ORR ([1]; local SNV, n = 30) was 6 (20) n (%) and the Kd [2] was no more than 1 nM. The “partial responses as best response” value [3, 4] was 29%, the “progressive disease as best response” value [3, 4] was 28% and the “stable disease as best response” value [3, 4] was 43%. For the same compound, the “BOR: PD” value [3, 5] was 16 (28) n (%), the “BOR: PR” value [3, 5] was 17 (29) n (%) and the “BOR: SD” value [3, 5] was 25 (43) n (%). For the same compound, the “DCR (PR + SD)” value [3, 5] was 42 (72) n (%), the ORR [3, 5] was 17 (29) n (%) and the “BOR: PD” value ([3]; cfDNA RET fusions + SNV, n = 2) was 1 (50) n (%). The “BOR: PR” value ([3]; cfDNA RET fusions + SNV, n = 2) was 1 (50) n (%), the “BOR: SD” value ([3]; cfDNA RET fusions + SNV, n = 2) was 0 n (%) and the “DCR (PR + SD)” value ([3]; cfDNA RET fusions + SNV, n = 2) was 1 (50) n (%). The ORR ([3]; cfDNA RET fusions + SNV, n = 2) was 1 (50) n (%), the “BOR: PD” value ([3]; cfDNA RET fusions, n = 37) was 6 (16) n (%) and the “BOR: PR” value ([3]; cfDNA RET fusions, n = 37) was 12 (32) n (%). The “BOR: SD” value ([3]; cfDNA RET fusions, n = 37) was 19 (51) n (%), the “DCR (PR + SD)” value ([3]; cfDNA RET fusions, n = 37) was 31 (84) n (%) and the ORR ([3]; cfDNA RET fusions, n = 37) was 12 (32) n (%). For the same compound, the “BOR: PD” value ([3]; cfDNA SNV, n = 19) was 9 (47) n (%), the “BOR: PR” value ([3]; cfDNA SNV, n = 19) was 4 (21) n (%) and the “BOR: SD” value ([3]; cfDNA SNV, n = 19) was 6 (32) n (%). The “DCR (PR + SD)” value ([3]; cfDNA SNV, n = 19) was 10 (53) n (%) and the ORR ([3]; cfDNA SNV, n = 19) was 4 (21) n (%).
